Source: ChEMBL document CHEMBL4004789, “Isochromans and Related Constituents from the Endophytic Fungus Annulohypoxylon truncatum of Zizania caduciflora and Their Anti-Inflammatory Effects” (J Nat Prod, 2017)
Calls of active or inactive are those of the source. No cut-off for these calls is given here.

What was measured:
[1] = Anti-inflammatory activity in C57BL/6 mouse BMDC assessed as inhibition of LPS-induced IL-6 production pretreated for 1 hr followed by LPS-stimulation after 18 hrs by ELISA; type: functional, cell-based
In short: (§1)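 BMDCs came from wild-type C57BL/6 bone marrow, cultured 6 days with GM-CSF-containing J558L supernatant in RPMI 1640 with 10% FBS; loosely adherent cells were used. Cells were plated at 1 × 10⁵/well and pretreated 1 h with compound at 2, 5, 10, 25 and 50 μM. Stimulation was 10 ng/mL S. minnesota LPS. Murine cytokine in 18 h supernatants was measured by ELISA. Mean + SD, ≥3 independent experiments in triplicate.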

[2] = Anti-inflammatory activity in C57BL/6 mouse BMDC assessed as inhibition of LPS-induced IL12 p40 production pretreated for 1 hr followed by LPS-stimulation after 18 hrs by ELISA; type: functional, cell-based; in short: as §1
[3] = Anti-inflammatory activity in C57BL/6 mouse BMDC assessed as inhibition of LPS-induced TNFalpha production pretreated for 1 hr followed by LPS-stimulation after 18 hrs by ELISA; type: functional, cell-based; in short: as §1
[4] = Cytotoxicity against C57BL/6 mouse BMDC at 50 uM after 24 hrs by CCK8 assay; type: cell-based
In short: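 GM-CSF-derived C57BL/6 BMDCs were seeded at ~1 × 10⁴ cells/well and cultured overnight. Compound was added across a dose series for 24 h. CCK-8 reagent was then added for 1 h, and absorbance at 450 nm was read as viable cell number. Triplicate wells.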

BMDC [5] = assay: Anti-inflammatory activity in C57BL/6 mouse BMDC assessed as inhibition of LPS-induced TNFalpha production at 50 uM pretreated for 1 hr followed by LPS-stimulation after 18 hrs by ELISA; type: functional, cell-based
In short: (§2)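 Wild-type C57BL/6 mouse bone marrow cells were grown 6 days in RPMI 1640 with 10% FBS, 50 μM β-ME, 2 mM glutamine and 3% J558L supernatant (GM-CSF). Non-adherent DCs were plated at 1 × 10⁵/well and given compound at 50 μM for 1 h. They were then stimulated with 10 ng/mL Salmonella minnesota LPS. Supernatant cytokine was measured by ELISA at 18 h. Mean + SD, ≥3 independent experiments in triplicate.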

BMDC [6] = assay: Anti-inflammatory activity in C57BL/6 mouse BMDC assessed as inhibition of LPS-induced IL-6 production at 50 uM pretreated for 1 hr followed by LPS-stimulation after 18 hrs by ELISA; type: functional, cell-based; in short: as §2
BMDC [7] = assay: Anti-inflammatory activity in C57BL/6 mouse BMDC assessed as inhibition of LPS-induced IL12 p40 production at 50 uM pretreated for 1 hr followed by LPS-stimulation after 18 hrs by ELISA; type: functional, cell-based; in short: as §2

Row | Structure (SMILES) | IC50 [1] [µM] | IC50 [2] [µM] | IC50 [3] [µM] | Activity [4] | inhibition (BMDC [5]) | inhibition (BMDC [6]) | inhibition (BMDC [7])
1 | C[S+]([O-])c1ccc(-c2nc(-c3ccc(F)cc3)c(-c3ccncc3)[nH]2)cc1 (stereo not drawn) [SB-203580] | 3.5 | 5 | 7.2 |  |  |  | 
2 | COc1c2c(cc(O)c1O[C@H]1O[C@H](CO)[C@@H](O)[C@H]1O)C[C@@H](C)OC2 | > 100 | > 100 | > 100 | Non-Toxic |  |  | 
3 | COc1c(O)cc2c(c1O)CO[C@H](C)C2 | > 100 | > 100 | > 100 | Non-Toxic |  |  | 
4 | Cc1ccc2c(c1O)C(=O)O[C@H](C)C2 | > 100 | > 100 | > 100 | Non-Toxic |  |  | 
5 | COc1cc2c(c(O)c1OC)CO[C@H](C)[C@H]2O | > 100 | > 100 | > 100 | Non-Toxic |  |  | 
6 | C[C@@H]1CC2=C(CO1)C(=O)[C@](C)(O)[C@@H](O)C2 | 5.3 | 19.4 | 37.6 | Non-Toxic | Active | Active | Active
7 | COc1cc2c(c(O)c1OC)CO[C@H](C)C2 | > 100 | > 100 | > 100 | Non-Toxic |  |  | 
8 | C[C@@H]1Cc2cc(O)cc(O)c2CO1 | > 100 | > 100 | > 100 | Non-Toxic |  |  | 
9 | COc1cc2c(c(O)c1O)CO[C@H](C)[C@H]2O | > 100 | > 100 | > 100 | Non-Toxic |  |  | 
